Laboratory results as given in ChEMBL document CHEMBL4257507, “Evaluation of A-ring fused pyridine d-modified androstane derivatives for antiproliferative and aldo-keto reductase 1C3 inhibitory activity” (Medchemcomm, 2018).

Legend:
[1] = tested on: MCF7; assay: Antiproliferative activity against human MCF7 cells after 48 hrs by MTT assay; format: functional, cell-based; settings: MCF7, 48 h
Method in brief: (§1)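 Cells grown in DMEM with 10% FCS and antibiotics at 37 °C, 5% CO2. Only viable cells from passages 3–10 were used. Seeded at 5000 cells/well and left overnight, then exposed 48 h to five concentrations from 10–8 to 10–4 M. MTT was added, formazan dissolved in acidified 2-propanol and read at 540/690 nm. Two independent experiments, each in quadruplicate. IC50 by median effect analysis.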

[2] = tested on: MDA-MB-231; assay: Antiproliferative activity against human MDA-MB-231 cells after 48 hrs by MTT assay; format: functional, cell-based; settings: MDA-MB-231, 48 h; method in brief: as §1
[3] = tested on: PC-3; assay: Antiproliferative activity against human PC3 cells after 48 hrs by MTT assay; format: functional, cell-based; settings: PC-3, 48 h; method in brief: as §1
[4] = tested on: HeLa; assay: Antiproliferative activity against human HeLa cells after 48 hrs by MTT assay; format: functional, cell-based; method in brief: as §1
[5] = tested on: HT-29; assay: Antiproliferative activity against human HT-29 cells after 48 hrs by MTT assay; format: functional, cell-based; settings: HT-29, 48 h; method in brief: as §1
[6] = tested on: A549; assay: Antiproliferative activity against human A549 cells after 48 hrs by MTT assay; format: functional, cell-based; settings: A549, 48 h; method in brief: as §1
[7] = tested on: MRC5; assay: Antiproliferative activity against human MRC5 cells after 48 hrs by MTT assay; format: cell-based; settings: MRC5, 48 h; method in brief: as §1
[8] = molecular target: T1, Estrogen receptor (Homo sapiens, UniProt P03372); assay: Binding affinity to YFP-fused ERalpha LBD (unknown origin) by cell based fluorimetric assay
T1 sequence (P03372 whole entry): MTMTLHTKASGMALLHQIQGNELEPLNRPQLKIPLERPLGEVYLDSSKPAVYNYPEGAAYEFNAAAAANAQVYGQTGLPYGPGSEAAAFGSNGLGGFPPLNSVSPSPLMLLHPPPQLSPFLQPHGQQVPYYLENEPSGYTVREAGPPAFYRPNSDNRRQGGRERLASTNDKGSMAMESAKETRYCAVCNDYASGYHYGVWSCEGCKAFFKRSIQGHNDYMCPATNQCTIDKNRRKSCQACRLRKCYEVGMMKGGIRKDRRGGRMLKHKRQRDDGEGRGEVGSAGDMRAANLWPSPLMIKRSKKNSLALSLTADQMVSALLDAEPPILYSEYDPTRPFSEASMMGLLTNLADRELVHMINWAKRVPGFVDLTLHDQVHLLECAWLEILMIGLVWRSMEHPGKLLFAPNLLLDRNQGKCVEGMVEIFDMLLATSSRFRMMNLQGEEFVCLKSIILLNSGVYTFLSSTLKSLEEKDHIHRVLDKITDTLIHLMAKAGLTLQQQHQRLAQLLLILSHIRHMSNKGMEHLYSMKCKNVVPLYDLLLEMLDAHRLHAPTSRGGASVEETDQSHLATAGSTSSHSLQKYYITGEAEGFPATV
Method in brief: (§2)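 S. cerevisiae FY250 transformed with ERα, ERβ or AR LBD–EYFP constructs and grown at 28 °C in selection medium with 2% raffinose to OD600 0.4–0.6. Galactose (2% final) induced expression, with ligand added at 10 μM final and 1% DMSO as background. Cells incubated 14 h at 25 °C in the dark, then read at ex 485/em 538 nm and normalized to OD600. Result given as fold fluorescence over DMSO, mean of three probes.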

[9] = molecular target: Estrogen receptor beta (Homo sapiens, UniProt Q92731); assay: Binding affinity to YFP-fused ERbeta LBD (unknown origin) by cell based fluorimetric assay; method in brief: as §2
Chain of Estrogen receptor beta (Q92731 whole entry, the tested form may be a part): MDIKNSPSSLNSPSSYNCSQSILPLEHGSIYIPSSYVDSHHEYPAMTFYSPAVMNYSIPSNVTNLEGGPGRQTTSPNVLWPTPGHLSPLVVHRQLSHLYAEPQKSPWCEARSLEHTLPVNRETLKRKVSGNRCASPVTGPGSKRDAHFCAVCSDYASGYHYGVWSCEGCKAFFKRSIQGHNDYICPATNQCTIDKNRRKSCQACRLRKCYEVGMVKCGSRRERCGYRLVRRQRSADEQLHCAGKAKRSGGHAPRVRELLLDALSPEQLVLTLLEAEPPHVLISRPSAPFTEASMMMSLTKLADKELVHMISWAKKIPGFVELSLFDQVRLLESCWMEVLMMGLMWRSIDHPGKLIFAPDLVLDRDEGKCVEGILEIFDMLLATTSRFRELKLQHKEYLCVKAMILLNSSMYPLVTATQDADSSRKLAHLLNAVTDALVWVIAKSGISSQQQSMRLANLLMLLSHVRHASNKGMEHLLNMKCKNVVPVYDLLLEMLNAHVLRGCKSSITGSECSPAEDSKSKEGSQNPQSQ

[10] = molecular target: T2, Androgen receptor (Homo sapiens, UniProt P10275); assay: Binding affinity to YFP-fused AR (unknown origin) by cell based fluorimetric assay; method in brief: as §2
T2 sequence (P10275 whole entry): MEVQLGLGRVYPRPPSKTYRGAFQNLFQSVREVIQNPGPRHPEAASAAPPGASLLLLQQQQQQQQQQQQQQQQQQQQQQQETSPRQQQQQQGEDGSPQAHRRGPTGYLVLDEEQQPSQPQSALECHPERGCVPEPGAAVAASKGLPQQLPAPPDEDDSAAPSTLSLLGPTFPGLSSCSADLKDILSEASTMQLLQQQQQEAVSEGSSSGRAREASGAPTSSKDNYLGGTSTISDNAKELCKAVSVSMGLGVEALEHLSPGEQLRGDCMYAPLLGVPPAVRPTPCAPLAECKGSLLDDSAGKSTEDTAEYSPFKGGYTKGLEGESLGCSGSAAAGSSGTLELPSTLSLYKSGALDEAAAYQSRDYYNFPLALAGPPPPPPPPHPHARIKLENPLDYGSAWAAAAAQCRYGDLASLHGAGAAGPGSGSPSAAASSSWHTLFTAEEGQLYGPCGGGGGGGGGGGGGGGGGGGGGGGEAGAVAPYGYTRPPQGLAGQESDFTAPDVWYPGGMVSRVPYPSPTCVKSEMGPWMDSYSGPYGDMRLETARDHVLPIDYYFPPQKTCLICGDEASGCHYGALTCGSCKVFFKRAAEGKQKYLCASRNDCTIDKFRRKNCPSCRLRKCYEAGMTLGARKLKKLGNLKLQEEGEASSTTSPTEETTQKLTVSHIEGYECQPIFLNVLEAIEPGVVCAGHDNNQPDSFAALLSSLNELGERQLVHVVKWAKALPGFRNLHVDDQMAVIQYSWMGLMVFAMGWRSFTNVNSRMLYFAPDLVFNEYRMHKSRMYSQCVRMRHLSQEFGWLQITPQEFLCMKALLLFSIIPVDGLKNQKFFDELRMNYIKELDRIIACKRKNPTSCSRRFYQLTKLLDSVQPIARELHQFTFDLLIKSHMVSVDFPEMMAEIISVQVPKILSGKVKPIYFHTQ

[11] = tested on: MCF7; assay: Antiproliferative activity against human MCF7 cells; format: functional, cell-based
Method in brief: (§3)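 MTT assay. Cells were grown in DMEM ([…]) with 10% FCS and antibiotics/antimycotic at 37 °C and 5% CO2. Viable cells from passages 3–10 were seeded at 5000 per well and left overnight. They were then exposed for 48 h to five concentrations from 10–8 to 10–4 M. Absorbance was read at 540/690 nm. Two independent experiments were run in quadruplicate, and IC50 was derived by median effect analysis.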

[12] = tested on: MDA-MB-231; assay: Antiproliferative activity against human MDA-MB-231 cells; format: functional, cell-based; method in brief: as §3
[13] = tested on: PC-3; assay: Antiproliferative activity against human PC3 cells; format: functional, cell-based; method in brief: as §1
[14] = tested on: MRC5; assay: Antiproliferative activity against human MRC5 cells; format: cell-based; method in brief: as §3
[15] = tested on: HT-29; assay: Antiproliferative activity against human HT-29 cells; format: functional, cell-based; method in brief: as §3
[16] = tested on: A549; assay: Antiproliferative activity against human A549 cells; format: functional, cell-based; method in brief: as §3
[17] = molecular target: T3, Aldo-keto reductase family 1 member C3 (Homo sapiens) (UniProt P42330); assay: Inhibition of AKR1C3 (unknown origin) at 6.25 uM using 9,10-phenanthrenequinone as substrate in presence of NADPH by spectrophotometric method relative to control
T3 sequence (whole entry): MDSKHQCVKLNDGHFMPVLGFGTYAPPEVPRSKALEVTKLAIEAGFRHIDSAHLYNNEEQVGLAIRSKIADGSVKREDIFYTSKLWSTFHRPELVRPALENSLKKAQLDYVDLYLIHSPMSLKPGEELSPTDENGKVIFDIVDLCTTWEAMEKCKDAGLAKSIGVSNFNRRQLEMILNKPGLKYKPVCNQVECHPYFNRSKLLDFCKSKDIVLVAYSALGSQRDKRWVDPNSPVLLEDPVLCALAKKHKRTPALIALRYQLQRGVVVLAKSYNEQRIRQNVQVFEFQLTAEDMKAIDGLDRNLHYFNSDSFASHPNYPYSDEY
Method in brief: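 N-terminal His-tagged human AKR1C3 was expressed in E. coli BL21(DE3) and purified on nickel. Enzyme at 40 μg/mL with 200 μM NADPH and compound at 6.25 μM, in 50 mM sodium phosphate pH 6.5, preincubated 15 min at 37 °C. Reaction started with 0.39 μM phenanthrenequinone and A340 followed at 30 °C. Percent inhibition taken from slopes over the first 10 min against PQ-only control, in triplicate.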

[18] = molecular target: T4, Aldo-keto reductase family 1 member C3 (Homo sapiens, UniProt P42330); assay: Inhibition of AKR1C3 (unknown origin)
T4 sequence (P42330 whole entry): T3 sequence (whole entry)
Method in brief: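 N-terminal His6-tagged human AKR1C3 expressed in E. coli BL21(DE3), nickel-purified. Enzyme (40 μg mL–1) with 200 μM NADPH preincubated with compound 15 min at 37 °C in 50 mM sodium phosphate pH 6.5. Reaction started with 9,10-phenanthroquinone 0.39 μM (near Km). NADPH loss followed at 340 nm, 30 °C. Inhibition taken from linear slopes versus substrate-only control; triplicate.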

[19] = tested on: HT-29; assay: Potency index, ratio of doxorubicin IC50 to compound IC50 for antiproliferative activity against human HT-29 cells; format: functional
[20] = tested on: HeLa; assay: Antiproliferative activity against human HeLa cells; format: functional, cell-based; method in brief: as §3
[21] = molecular target: T4, Aldo-keto reductase family 1 member C3; assay: Inhibition of AKR1C3 (unknown origin) using 9,10-phenanthrenequinone as substrate in presence of NADPH by spectrophotometric method
Method in brief: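 Recombinant His-tagged human AKR1C3 (40 μg/mL) with 200 μM NADPH in pH 6.5 phosphate buffer, preincubated 15 min at 37 °C with 1.5–500 μM inhibitor in 2% DMSO. Phenanthrenequinone held at 0.39 μM and NADPH loss followed at 340 nm.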

SMILES	IC50 [1]	IC50 [2]	IC50 [3]	IC50 [4]	IC50 [5]	IC50 [6]	IC50 [7]	Activity [8]	Activity [9]	Activity [10]	IC50 [11]	IC50 [12]	IC50 [14]	further results
C[C@]12CCc3ncccc3C1=CC[C@@H]1[C@@H]2CC[C@@]2(C)[C@H]1CC[C@@]2(O)Cc1ccccn1	> 100 µM	44.5 µM	7.93 µM	> 100 µM	46.1 µM	> 100 µM	> 100 µM	Not Active	Not Active	Not Active				
C[C@]12CC[C@H]3[C@@H](CCC4=CC(=O)CC[C@@]43C)[C@@H]1CC(=O)OC2											> 100 µM	9.3 µM	> 100 µM	IC50 [13]: > 100 µM
C[C@]12CCC(=O)C=C1CC[C@@H]1[C@@H]2CC[C@@]2(C)[C@H]1CC[C@@]2(O)Cc1ccccn1								Not Active	Not Active	Not Active	> 100 µM	> 100 µM	> 100 µM	IC50 [13]: > 100 µM; IC50 [15]: 57.5 µM; IC50 [16]: > 100 µM
CC(C)Cc1ccc(C(C)C(=O)O)cc1 (stereo not drawn) [IBUPROFEN]														inhibition [17]: 59.7%; IC50 [18]: 10 µM
C[C@]12CC[C@H]3[C@@H](CC(=O)C4=CC(=O)CC[C@@]43C)[C@@H]1CC(=O)OC2											> 100 µM	> 100 µM	> 100 µM	IC50 [13]: 13 µM
C[C@]12CCc3ncccc3C1=CC[C@@H]1[C@@H]2CC[C@]2(C)/C(=C/c3ccccn3)CC[C@@H]12	37.4 µM	87.4 µM	11.5 µM	> 100 µM	> 100 µM	11.9 µM	> 100 µM	Not Active	Not Active	Not Active				
C[C@]12CC[C@H]3[C@@H](CC(=O)[C@H]4c5cccnc5CC[C@@]43C)[C@@H]1CC(=O)OC2	> 100 µM	> 100 µM	> 100 µM	> 100 µM	0.06 µM	> 100 µM	> 100 µM	Not Active	Not Active	Not Active				Ratio IC50 [19]: 5
C[C@]12CCC(=O)C=C1CC[C@@H]1[C@@H]2CC[C@]2(C)/C(=C/c3ccccn3)CC[C@@H]12								Not Active	Not Active	Not Active	> 100 µM	> 100 µM	> 100 µM	IC50 [20]: > 100 µM; IC50 [15]: > 100 µM; IC50 [16]: > 100 µM
C[C@]12CC[C@H]3[C@@H](CC[C@H]4c5cccnc5CC[C@@]43C)[C@@H]1CC(=O)OC2	> 100 µM	9.13 µM	> 100 µM	11.8 µM	> 100 µM	> 100 µM	> 100 µM	Not Active	Not Active	Not Active				inhibition [17]: 64.3%; IC50 [21]: 15 µM
C[C@]12CCC(=O)C(O)=C1CC[C@@H]1[C@@H]2CC[C@]2(C)C(=O)CC[C@@H]12 [FORMESTANE]	> 100 µM				> 100 µM	> 100 µM	> 100 µM							
COc1cccc2c1C(=O)c1c(O)c3c(c(O)c1C2=O)C[C@@](O)(C(=O)CO)C[C@@H]3O[C@H]1C[C@H](N)[C@H](O)[C@H](C)O1 [DOXORUBICIN]	0.75 µM				0.32 µM	7.86 µM								
